In ChEMBL document CHEMBL3804828, “2,4,6-Triaminopyrimidine as a Novel Hinge Binder in a Series of PI3Kδ Selective Inhibitors” (J Med Chem, 2016):
pIC50: −log10 of the molar value.

Legend:
[1] = organism: Homo sapiens; test: Selectivity ratio of IC50 for human full length PI3Kalpha catalytic subunit/p85alpha to IC50 for human full length PI3Kdelta catalytic subunit/p85alpha
Summary of the method: (§1)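 Ratio calculated from the isoform-specific PI3K IC50 values, with enzyme assays run in quadruplicate.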

[2] = biological target: PI3-kinase p110-delta/p85-alpha (Homo sapiens, UniProt O00329); test: Inhibition human full length PI3Kdelta catalytic subunit/p85alpha assessed as formation of PIP3 after 30 mins by europium labeled GRP-based TR-FRET assay; format: protein-complex assay
[3] = Clearance in human hepatocytes at 1 uM by LC/MS/MS analysis; format: ADME, cell-based, Hepatocyte
Summary of the method: (§2)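 Human hepatocytes, incubated with and without the aldehyde oxidase inhibitor raloxifene; predicted clearance calculated from turnover.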

[4] = organism: Homo sapiens; test: Selectivity ratio of IC50 for human recombinant PI3Kbeta to IC50 for human full length PI3Kdelta catalytic subunit/p85alpha; summary of the method: as §1
[5] = system: Hepatocyte; test: Clearance in human hepatocytes at 1 uM by LC/MS/MS in presence of aldehyde oxidase inhibitor raloxifene; format: ADME, cell-based; summary of the method: as §2
[6] = organism: Homo sapiens; test: Selectivity ratio of IC50 for human full length PI3Kgamma to IC50 for human full length PI3Kdelta catalytic subunit/p85alpha; summary of the method: as §1

Chain of PI3-kinase p110-delta/p85-alpha (P27986 whole entry): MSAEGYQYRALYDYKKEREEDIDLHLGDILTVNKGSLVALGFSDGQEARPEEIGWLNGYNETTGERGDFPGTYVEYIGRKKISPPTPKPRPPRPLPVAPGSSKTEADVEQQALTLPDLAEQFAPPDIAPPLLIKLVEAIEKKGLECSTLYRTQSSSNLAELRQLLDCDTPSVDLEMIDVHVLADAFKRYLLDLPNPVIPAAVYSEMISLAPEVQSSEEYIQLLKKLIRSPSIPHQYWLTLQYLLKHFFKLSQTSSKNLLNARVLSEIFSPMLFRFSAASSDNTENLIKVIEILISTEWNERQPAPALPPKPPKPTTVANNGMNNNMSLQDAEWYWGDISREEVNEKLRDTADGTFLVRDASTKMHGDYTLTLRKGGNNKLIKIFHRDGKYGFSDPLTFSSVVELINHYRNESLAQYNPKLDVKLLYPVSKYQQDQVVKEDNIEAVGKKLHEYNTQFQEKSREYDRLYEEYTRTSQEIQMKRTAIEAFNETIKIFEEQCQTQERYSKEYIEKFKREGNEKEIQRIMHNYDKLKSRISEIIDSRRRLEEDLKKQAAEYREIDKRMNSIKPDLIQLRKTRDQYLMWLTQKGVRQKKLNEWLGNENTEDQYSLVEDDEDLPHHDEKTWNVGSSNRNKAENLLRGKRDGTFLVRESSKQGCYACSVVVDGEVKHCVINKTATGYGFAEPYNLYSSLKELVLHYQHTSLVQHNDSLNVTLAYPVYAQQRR
Chain of PI3-kinase p110-delta/p85-alpha (O00329 whole entry): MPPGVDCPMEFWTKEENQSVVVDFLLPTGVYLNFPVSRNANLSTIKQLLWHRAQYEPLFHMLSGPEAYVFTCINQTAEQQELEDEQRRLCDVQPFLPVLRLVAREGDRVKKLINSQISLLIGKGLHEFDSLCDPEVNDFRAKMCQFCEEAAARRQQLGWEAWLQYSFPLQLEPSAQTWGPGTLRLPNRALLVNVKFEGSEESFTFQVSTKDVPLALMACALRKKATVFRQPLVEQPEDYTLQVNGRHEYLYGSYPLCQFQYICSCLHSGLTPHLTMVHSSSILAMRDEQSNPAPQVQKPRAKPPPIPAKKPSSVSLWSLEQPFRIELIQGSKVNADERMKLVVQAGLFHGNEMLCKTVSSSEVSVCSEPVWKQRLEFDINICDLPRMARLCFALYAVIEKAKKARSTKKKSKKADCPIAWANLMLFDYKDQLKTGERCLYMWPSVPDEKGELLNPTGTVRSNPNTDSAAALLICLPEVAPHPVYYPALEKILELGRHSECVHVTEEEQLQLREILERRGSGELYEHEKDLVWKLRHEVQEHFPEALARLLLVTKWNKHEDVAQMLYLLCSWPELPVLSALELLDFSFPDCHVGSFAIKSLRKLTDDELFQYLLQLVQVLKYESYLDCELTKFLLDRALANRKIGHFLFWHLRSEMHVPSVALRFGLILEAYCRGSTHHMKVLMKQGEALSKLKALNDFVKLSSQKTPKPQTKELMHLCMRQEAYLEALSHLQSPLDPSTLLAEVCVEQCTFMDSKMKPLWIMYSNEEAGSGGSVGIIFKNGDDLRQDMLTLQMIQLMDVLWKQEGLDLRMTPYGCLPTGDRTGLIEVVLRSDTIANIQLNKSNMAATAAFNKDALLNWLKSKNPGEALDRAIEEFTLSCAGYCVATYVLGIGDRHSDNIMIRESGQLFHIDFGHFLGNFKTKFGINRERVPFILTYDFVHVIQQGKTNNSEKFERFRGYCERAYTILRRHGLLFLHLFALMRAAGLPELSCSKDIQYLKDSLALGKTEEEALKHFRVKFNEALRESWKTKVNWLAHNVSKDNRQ

Structure (SMILES) | Ratio IC50 [1] | pIC50 [2] | CLhep predicted at 1 µM [3] [mL/min/kg] | Ratio IC50 [4] | CLH [5] [mL/min/kg] | Ratio IC50 [6]
C[C@H](Nc1ncnc(N)c1C(F)(F)F)c1nc2cccc(Cl)c2c(=O)n1-c1ccccc1 | 1200 | 8.74 | 9.83 | 340 | 2 | 560
C[C@H](Nc1ncnc(N)c1C(N)=O)c1nc2cccc(Cl)c2c(=O)n1-c1ccccc1 | 860 | 7.96 | 4.5 | 310 | 1.3 | 310
C[C@H](Nc1nc(N)nc(N)c1Cl)c1nc2cccc(Cl)c2c(=O)n1-c1ccccc1 | 2700 | 9.05 | 10.8 | 370 |  | 200
C[C@H](Nc1nc(N)nc(N)c1C#N)c1nc2c(F)cccc2c(=O)n1-c1cc(F)cc(F)c1 | 810 | 8.46 | 8.83 | 920 |  | 130
C[C@H](Nc1nc(N)nc(N)c1C#N)c1nc2cccc(Cl)c2c(=O)n1-c1ccc(F)cc1 | 64 | 8.70 |  | 4 |  | 2
C[C@H](Nc1nc(N)ncc1C#N)c1nc2cccc(Cl)c2c(=O)n1-c1ccccc1 | 530 | 8.60 |  | 170 |  | 15
C[C@H](Nc1cc(N)ncn1)c1nc2cccc(Cl)c2c(=O)n1-c1ccccc1 | > 100 | 7.00 |  | > 100 |  | > 100
COc1c(N)ncnc1N[C@@H](C)c1nc2cccc(Cl)c2c(=O)n1-c1ccccc1 | > 251 | 7.41 |  | > 251 |  | > 251
C[C@H](Nc1nc(N)nc(N)c1C#N)c1nc2cccc(Cl)c2c(=O)n1-c1cc(C#N)cc(C#N)c1 | > 68 | 6.82 |  | > 68 |  | > 68
C[C@H](Nc1nc(N)nc(N)c1C#N)c1nc2c(C#N)cccc2c(=O)n1-c1cc(F)cc(F)c1 | 1700 | 8.23 | 8.33 | 1200 |  | 800
C[C@H](Nc1nc(Cl)nc(N)c1C#N)c1nc2cccc(Cl)c2c(=O)n1-c1ccccc1 | 720 | 8.37 | 9.83 | 180 |  | 37
C[C@H](Nc1ccncn1)c1nc2cccc(Cl)c2c(=O)n1-c1ccccc1 | > 6 | 5.77 |  | > 6 |  | > 6
C[C@H](Nc1ncncc1C#N)c1nc2cccc(Cl)c2c(=O)n1-c1ccccc1 | 1200 | 8.10 |  | 460 |  | 370
[2H]c1nc(N)c(C#N)c(N[C@@H](C)c2nc3cccc(Cl)c3c(=O)n2-c2ccccc2)n1 |  | 8.92 | 8.33 |  | 1.7 | 
C[C@H](Nc1nc(N)nc(N)c1C#N)c1nc2ccc(F)cc2c(=O)n1-c1cc(F)cc(F)c1 | 600 | 8.32 | 4.83 | 520 |  | 160
C[C@H](Nc1nc(N)nc(N)c1C#N)c1nc2ccccc2c(=O)n1-c1cc(F)cc(F)c1 | 530 | 7.82 | 2.83 | 290 |  | 75
Cc1c(N)ncnc1N[C@@H](C)c1nc2cccc(Cl)c2c(=O)n1-c1ccccc1 | 700 | 7.85 | 12.2 | 380 | 4.17 | 700
C[C@H](Nc1ccnc(N)c1C#N)c1nc2cccc(Cl)c2c(=O)n1-c1ccccc1 | > 340 | 7.52 |  | > 340 |  | > 340
C[C@H](Nc1ncnc(N)c1C#Cc1cccnn1)c1nc2cccc(Cl)c2c(=O)n1-c1ccccc1 | > 42 | 6.62 |  | 30 |  | > 42
C[C@H](Nc1nc(N)nc(N)c1C#N)c1nc2cccc(Cl)c2c(=O)n1-c1cccc(C#N)c1 | 1700 | 8.72 |  | 340 |  | 90
C#Cc1c(N)ncnc1N[C@@H](C)c1nc2cccc(Cl)c2c(=O)n1-c1ccccc1 | 9700 | 10.00 | 11 | 490 |  | 1900
C[C@H](Nc1nc(N)nc(N)c1C#N)c1nc2cccc(Cl)c2c(=O)n1-c1cccc(C(F)(F)F)c1 | 1100 | 8.44 |  | 230 |  | 57
C[C@H](Nc1nc(N)nc(N)c1C#N)c1nc2ccc(F)c(Cl)c2c(=O)n1-c1cc(F)cc(F)c1 | 780 | 8.54 | 6.5 | 470 |  | 74

Next, values leading:

Ratio IC50 [1] | pIC50 [2] | CLhep predicted at 1 µM [3] [mL/min/kg] | Ratio IC50 [4] | CLH [5] [mL/min/kg] | Ratio IC50 [6] | Structure (SMILES)
850 | 8.82 |  | 220 |  | 220 | C[C@H](Nc1nc(N)nc(N)c1C#N)c1nc2cccc(Cl)c2c(=O)n1-c1cc(Cl)cc(C(F)F)c1
530 | 9.00 | 13.7 | 100 |  | 25 | C[C@H](Nc1nc(N)nc(Cl)c1C#N)c1nc2cccc(Cl)c2c(=O)n1-c1ccccc1
1900 | 9.89 | 17.5 | 100 |  | 40 | Cc1nc(N)nc(N[C@@H](C)c2nc3cccc(Cl)c3c(=O)n2-c2ccccc2)c1C#N
620 | 9.30 |  | 240 |  | 100 | C[C@H](Nc1ncnc(N)c1C#Cc1cccnc1)c1nc2cccc(Cl)c2c(=O)n1-c1ccccc1
530 | 9.35 |  | 140 |  | 70 | C[C@H](Nc1nc(N)nc(N)c1C#N)c1nc2cccc(Cl)c2c(=O)n1-c1cccc(Cl)c1
1600 | 9.52 |  | 120 |  | 320 | C[C@H](Nc1ncnc(N)c1C#Cc1ccccc1)c1nc2cccc(Cl)c2c(=O)n1-c1ccccc1
2200 | 10.00 | 3.5 | 80 | 1.7 | 60 | C[C@H](Nc1nc(N)nc(N)c1C#N)c1nc2cccc(Cl)c2c(=O)n1-c1ccccc1
1100 | 9.05 |  | 330 |  | 70 | COc1cccc(-n2c([C@H](C)Nc3nc(N)nc(N)c3C#N)nc3cccc(Cl)c3c2=O)c1
2600 | 9.33 | 13.5 | 520 |  | 110 | C[C@H](Nc1nc(N)nc(N)c1C#N)c1nc2cccc(Cl)c2c(=O)n1-c1cc(F)cc(F)c1
3100 | 9.82 |  | 550 |  | 90 | C[C@H](Nc1nc(N)nc(N)c1C#N)c1nc2cccc(Cl)c2c(=O)n1-c1cccc(F)c1
3200 | 9.40 |  | 52 |  | 512 | C[C@H](Nc1ncnc(N)c1C#Cc1cnccn1)c1nc2cccc(Cl)c2c(=O)n1-c1ccccc1
1400 | 8.80 |  | 230 |  | 120 | C[C@H](Nc1nc(N)nc(N)c1C#N)c1nc2cccc(Cl)c2c(=O)n1-c1cccc(CC(F)F)c1
1500 | 9.52 |  | 260 |  | 230 | C[C@H](Nc1ncnc(N)c1C#Cc1cn[nH]c1)c1nc2cccc(Cl)c2c(=O)n1-c1ccccc1
1800 | 9.27 |  | 190 |  | 210 | C[C@H](Nc1nc(N)nc(N)c1C#N)c1nc2cccc(Cl)c2c(=O)n1-c1cccc(C(F)F)c1
